Converted amounts (≈) assume the structure as drawn. Residues, ends and D or L forms follow the SMILES beside them.
Assays:
HT-29 = assay: Cytotoxicity against human HT-29 cells assessed as growth inhibition after 48 hrs by sulforhodamine B assay; format: functional; conditions: HT-29, 48 h
Procedure, shortened: (§1)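 Cells seeded at 7.5 × 10^3 per well. Samples were dissolved in DMSO, aliquoted and stored at −20 °C. GI50 values are means of three independent experiments, each run in triplicate. Doxorubicin served as positive control.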

[1] = Cytotoxicity against human NCI-ADR-RES cells assessed as growth inhibition after 48 hrs by sulforhodamine B assay; format: functional; procedure, shortened: as §1
HepG2 = assay: Cytotoxicity against human HepG2 cells assessed as growth inhibition after 48 hrs by sulforhodamine B assay; format: functional; conditions: HepG2, 48 h; procedure, shortened: as §1
786-0 = assay: Cytotoxicity against human 786-0 cells assessed as growth inhibition after 48 hrs by sulforhodamine B assay; format: functional; conditions: 786-0, 48 h; procedure, shortened: as §1
[2] = Cytotoxicity against mouse NIH/3T3 cells assessed as growth inhibition after 48 hrs by sulforhodamine B assay; format: cell-based, NIH3T3; procedure, shortened: as §1
MCF7 = assay: Cytotoxicity against human MCF7 cells assessed as growth inhibition after 48 hrs by sulforhodamine B assay; format: functional; conditions: MCF7, 48 h; procedure, shortened: as §1
[3] = Cytotoxicity against human PC3 cells assessed as growth inhibition after 48 hrs by sulforhodamine B assay; format: functional; conditions: PC-3, 48 h; procedure, shortened: as §1

Row | SMILES | GI50 (HT-29) | GI50 [1] | GI50 (HepG2) | GI50 (786-0) | GI50 at 48 h [2] | GI50 (MCF7) | GI50 [3]
1 | CC(C)C[C@@H]1NC(=O)[C@H](CO)NC(=O)CNC(=O)[C@H](CC(C)C)NC(=O)[C@H](CC(N)=O)NC(=O)CNC(=O)[C@H](Cc2ccccc2)NC(=O)[C@H](C)NC(=O)CNC1=O (cyclo(AFGNLGSLG)) | 37.3 µg/mL (≈ 45.6 µM) | 4.8 µM | 41.3 µg/mL (≈ 50.6 µM) | 18.7 µg/mL (≈ 22.9 µM) | > 306 µM | 35.5 µg/mL (≈ 43.4 µM) | 29.8 µg/mL (≈ 36.5 µM)
2 | COc1cccc2c1C(=O)c1c(O)c3c(c(O)c1C2=O)C[C@@](O)(C(=O)CO)C[C@@H]3O[C@H]1C[C@H](N)[C@H](O)[C@H](C)O1 [DOXORUBICIN] | 0.85 µg/mL (≈ 1.56 µM) | 5.1 µM | 0.25 µg/mL (≈ 0.46 µM) | 0.15 µg/mL (≈ 0.276 µM) | 4 µM | 0.07 µg/mL (≈ 0.129 µM) | 0.22 µg/mL (≈ 0.405 µM)
